Reference: ChEMBL document CHEMBL3734652, “Pyrrolo[3,4-c]pyridine-1,3(2H)-diones: A Novel Antimycobacterial Class Targeting Mycobacterial Respiration” (J Med Chem, 2015)
≈ marks a conversion by molar mass, not a printed value.

Tests used:
[1] = Metabolic stability in human liver microsomes assessed as residual compound at 0.1 uM after 30 mins by LC-MS/MS method in presence or absence of NADPH; assay type: ADME; conditions: read-out: Stability
[2] = Metabolic stability in mouse liver microsomes assessed as residual compound at 0.1 uM after 30 mins by LC-MS/MS method in presence or absence of NADPH; assay type: ADME; conditions: read-out: Stability
[3] = test system: Liver; assay: Drug level in BALB/c mouse liver microsomes treated with 7-Amino-2-benzyl-4-methyl-6-(3-methyl-1,2,4-oxadiazol-5-yl)-1H-pyrrolo[3,4-c]pyridine-1,3(2H)-dione at 10 uM after 1 hr by LC-MS analysis; assay type: ADME
[4] = Metabolic stability in rat liver microsomes assessed as residual compound at 0.1 uM after 30 mins by LC-MS/MS method in presence or absence of NADPH; assay type: ADME; conditions: read-out: Stability
[5] = Kinetic solubility in FaSSIF at pH 6.5 after 2 hours at 25 degC by shake flask method; assay type: physicochemical; conditions: read-out: Kinetic_solubility
[6] = test system: Plasma; assay: Drug metabolism in C57/BL6 mouse plasma treated with 7-Amino-2-benzyl-4-methyl-6-(3-methyl-1,2,4-oxadiazol-5-yl)-1H-pyrrolo[3,4-c]pyridine-1,3(2H)-dione by LC-MS analysis; assay type: ADME, cell-free
[7] = test system: Mycobacterium tuberculosis; assay: Antimicrobial activity against Mycobacterium tuberculosis H37RvMA under GAST/Fe medium assessed as growth inhibition after 14 days by alamar blue assay; assay type: functional; conditions: 336 h
Procedure, shortened: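 Broth microdilution in GAST/Fe medium against fully virulent Mtb H37RvMa or its derived strains (cytochrome bd oxidase deletion ΔcydKO; qcrB Ala317Thr point mutant). Plates were incubated 14 days, growth was read by Alamar Blue, and MIC90 was taken as the potency value.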

[8] = test system: Mycobacterium tuberculosis; assay: Antimicrobial activity against clinical isolates of Mycobacterium tuberculosis SAWC 2371 Haarlem under 7H9 medium assessed as growth inhibition after 14 days by alamar blue assay; assay type: functional; conditions: 336 h
[9] = test system: Mycobacterium tuberculosis; assay: Antimicrobial activity against GFP expressing recombinant Mycobacterium tuberculosis H37RvMA under 7H9 medium assessed as growth inhibition after 14 days by broth microdilution method; assay type: functional; conditions: 336 h
[10] = test system: Plasma; assay: Drug metabolism in C57/BL6 mouse plasma assessed as formation of 7-Amino-2-benzyl-4-methyl-1,3-dioxo-2,3-dihydro-1H-pyrrolo-[3,4-c]pyridine-6-carboxylic Acid by LC-MS analysis in absence of NADPH; assay type: ADME, cell-free
[11] = test system: Liver; assay: Drug metabolism in BALB/c mouse liver microsomes assessed as formation of 7-Amino-2-benzyl-4-methyl-1,3-dioxo-2,3-dihydro-1H-pyrrolo-[3,4-c]pyridine-6-carboxylic Acid at 10 uM after 1 hr by LC-MS analysis in absence of NADPH; assay type: ADME
[12] = test system: Mycobacterium tuberculosis; assay: Drug metabolism in supernatant of Mycobacterium tuberculosis assessed as formation of 7-Amino-2-benzyl-4-methyl-1,3-dioxo-2,3-dihydro-1H-pyrrolo-[3,4-c]pyridine-6-carboxylic Acid in absence of NADPH; assay type: ADME, organism-based
[13] = test system: Mycobacterium tuberculosis; assay: Antimicrobial activity against clinical isolates of Mycobacterium tuberculosis SAWC 3385 Cas1/Delhi under 7H9 medium assessed as growth inhibition after 14 days by alamar blue assay; assay type: functional; conditions: 336 h
[14] = test system: Mycobacterium tuberculosis; assay: Antimicrobial activity against GFP expressing recombinant Mycobacterium tuberculosis H37RvMA under GAST/Fe medium assessed as growth inhibition after 14 days by broth microdilution method; assay type: functional; conditions: 336 h
[15] = test system: Vero; assay: Cytotoxicity against African green monkey Vero cells assessed as cell viability by MTT assay; assay type: cell-based; conditions: Chlorocebus sabaeus
Procedure, shortened: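 VERO kidney epithelial cells from African green monkey were exposed to compounds at concentrations up to 100 μM, and IC₅₀ was reported.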

[16] = test system: Mycobacterium tuberculosis; assay: Antimicrobial activity against clinical isolates of Mycobacterium tuberculosis SAWC 3906 Atyp-beijing under 7H9 medium assessed as growth inhibition after 14 days by alamar blue assay; assay type: functional; conditions: 336 h
[17] = AUC (0 to infinity) in C57/BL6 mouse at 20 mg/kg, po co-administered with amino-benzotriazole by LC-MS method; assay type: ADME, organism-based; set-up: dose 20 mg/kg, route oral, time infinity; conditions: in vivo
Procedure, shortened: (§1)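 C57/BL6 mice were given a single dose of 5 mg/kg iv or 20 mg/kg po. Each dose was tested alone and co-dosed with aminobenzotriazole, a nonspecific cytochrome P450 inhibitor. Plasma exposure was followed, and each parameter is the mean of three animals.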

[18] = Total clearance in anesthetized C57/BL6 mouse at 5 mg/kg, iv by LC-MS method; assay type: ADME, organism-based; conditions: in vivo; procedure, shortened: as §1
[19] = Ratio of Cmax in C57/BL6 mouse at 20 mg/kg, po co-administered with amino-benzotriazole to MIC90 for Mycobacterium tuberculosis H37RvMA in GAST/Fe medium
[20] = Tmax in anesthetized C57/BL6 mouse at 5 mg/kg, iv by LC-MS method; assay type: ADME, organism-based; conditions: in vivo; procedure, shortened: as §1
[21] = Apparent half-life in C57/BL6 mouse at 20 mg/kg, po co-administered with amino-benzotriazole by LC-MS method; assay type: ADME, organism-based; conditions: in vivo, read-out: t1/2(app) (converted); procedure, shortened: as §1
[22] = test system: Liver microsome; assay: Intrinsic clearance in human liver microsomes assessed per mg of protein at 0.1 uM by LC-MS/MS method in presence or absence of NADPH; assay type: ADME
[23] = Cmax in C57/BL6 mouse at 20 mg/kg, po by LC-MS method; assay type: ADME, organism-based; set-up: dose 20 mg/kg, route oral; conditions: in vivo; procedure, shortened: as §1
[24] = Cmax in anesthetized C57/BL6 mouse at 5 mg/kg, iv by LC-MS method; assay type: ADME, organism-based; set-up: dose 5 mg/kg, route intravenous; conditions: in vivo; procedure, shortened: as §1
[25] = test system: Liver microsome; assay: Intrinsic clearance in rat liver microsomes assessed per mg of protein at 0.1 uM by LC-MS/MS method in presence or absence of NADPH; assay type: ADME
[26] = Tmax in C57/BL6 mouse at 20 mg/kg, po co-administered with amino-benzotriazole by LC-MS method; assay type: ADME, organism-based; conditions: in vivo; procedure, shortened: as §1
[27] = Apparent half-life in anesthetized C57/BL6 mouse at 5 mg/kg, iv by LC-MS method; assay type: ADME, organism-based; conditions: in vivo, read-out: t1/2(app) (converted); procedure, shortened: as §1
[28] = Volume of distribution in anesthetized C57/BL6 mouse at 5 mg/kg, iv co-administered with amino-benzotriazole by LC-MS method; assay type: ADME, organism-based; conditions: in vivo; procedure, shortened: as §1
[29] = AUC (0 to infinity) in C57/BL6 mouse at 20 mg/kg, po by LC-MS method; assay type: ADME, organism-based; set-up: dose 20 mg/kg, route oral, time infinity; conditions: in vivo; procedure, shortened: as §1
[30] = Oral bioavailability in C57/BL6 mouse at 20 mg/kg co-administered with amino-benzotriazole by LC-MS method; assay type: ADME, organism-based; conditions: in vivo; procedure, shortened: as §1
[31] = test system: Mus musculus; assay: Ratio of AUC (0 to infinity) in C57/BL6 mouse at 20 mg/kg, po co-administered with amino-benzotriazole to AUC (0 to infinity) in C57/BL6 mouse at 20 mg/kg, po without co-administration of amino-benzotriazole; assay type: ADME, organism-based; conditions: in vivo
[32] = Cmax in C57/BL6 mouse at 20 mg/kg, po co-administered with amino-benzotriazole by LC-MS method; assay type: ADME, organism-based; set-up: dose 20 mg/kg, route oral; conditions: in vivo; procedure, shortened: as §1
[33] = Cmax in anesthetized C57/BL6 mouse at 5 mg/kg, iv co-administered with amino-benzotriazole by LC-MS method; assay type: ADME, organism-based; set-up: dose 5 mg/kg, route intravenous; conditions: in vivo; procedure, shortened: as §1
[34] = AUC (0 to infinity) in anesthetized C57/BL6 mouse at 5 mg/kg, iv co-administered with amino-benzotriazole by LC-MS method; assay type: ADME, organism-based; set-up: dose 5 mg/kg, route intravenous, time infinity; conditions: in vivo; procedure, shortened: as §1
[35] = Intrinsic clearance in mouse liver microsomes assessed per mg of protein at 0.1 uM by LC-MS/MS method in presence or absence of NADPH; assay type: ADME
[36] = Tmax in C57/BL6 mouse at 20 mg/kg, po by LC-MS method; assay type: ADME, organism-based; conditions: in vivo; procedure, shortened: as §1
[37] = Apparent half-life in anesthetized C57/BL6 mouse at 5 mg/kg, iv co-administered with amino-benzotriazole by LC-MS method; assay type: ADME, organism-based; conditions: in vivo, read-out: t1/2(app) (converted); procedure, shortened: as §1
[38] = Plasma protein binding in human at 5 uM preincubated for 1 hr by LC-MS/MS method; assay type: ADME, cell-free; conditions: read-out: PPB (converted)
[39] = Total clearance in anesthetized C57/BL6 mouse at 5 mg/kg, iv co-administered with amino-benzotriazole by LC-MS method; assay type: ADME, organism-based; conditions: in vivo; procedure, shortened: as §1
[40] = Metabolic stability in human liver S9 fractions assessed as residual compound at 0.1 uM after 40 mins by LC-MS/MS method in presence or absence of NADPH; assay type: ADME; conditions: read-out: Stability
[41] = AUC (0 to infinity) in anesthetized C57/BL6 mouse at 5 mg/kg, iv by LC-MS method; assay type: ADME, organism-based; set-up: dose 5 mg/kg, route intravenous, time infinity; conditions: in vivo; procedure, shortened: as §1
[42] = test system: Mycobacterium tuberculosis; assay: Antimicrobial activity against clinical isolates of Mycobacterium tuberculosis SAWC 3933 LCC under 7H9 medium assessed as growth inhibition after 14 days by alamar blue assay; assay type: functional; conditions: 336 h
[43] = Half life in human plasma at 0.1 uM by LC-MS/MS method; assay type: ADME, cell-free
[44] = Octanol-phosphate buffer partition coefficient, log D of the compound at 100 uM at pH 7.4 after 3 hrs by shake flask method; assay type: physicochemical
[45] = Volume of distribution in anesthetized C57/BL6 mouse at 5 mg/kg, iv by LC-MS method; assay type: ADME, organism-based; conditions: in vivo; procedure, shortened: as §1
[46] = Oral bioavailability in C57/BL6 mouse at 20 mg/kg by LC-MS method; assay type: ADME, organism-based; conditions: in vivo; procedure, shortened: as §1
[47] = Apparent half-life in C57/BL6 mouse at 20 mg/kg, po by LC-MS method; assay type: ADME, organism-based; conditions: in vivo, read-out: t1/2(app) (converted); procedure, shortened: as §1
[48] = Tmax in anesthetized C57/BL6 mouse at 5 mg/kg, iv co-administered with amino-benzotriazole by LC-MS method; assay type: ADME, organism-based; conditions: in vivo; procedure, shortened: as §1

Cc1nc(C(=O)NC#N)c(N)c2c1C(=O)N(Cc1ccccc1)C2=O
remaining at 0.5 h, 0.1 µM [1]: 99%
remaining at 0.5 h, 0.1 µM [2]: 95%
Drug metabolism [3]: metabolite_detected
remaining at 0.5 h, 0.1 µM [4]: 92%
solubility kinetic at 2 h [5]: 185 µM (≈ 62 µg/mL)
Drug metabolism [6]: metabolite_detected
MIC90 [7]: > 160 µM

Cc1nc(C(N)=O)c(N)c2c1C(=O)N(Cc1ccccc1)C2=O
Drug metabolism [3]: metabolite_detected
solubility kinetic at 2 h [5]: < 5 µM
Drug metabolism [6]: metabolite_detected
MIC90 [7]: > 160 µM

CCOC(=O)c1nc(C)c2c(c1N)C(=O)N(Cc1ccccc1)C2=O
remaining at 0.5 h, 0.1 µM [1]: 14%
MIC90 [8]: < 0.08 µM
remaining at 0.5 h, 0.1 µM [2]: 18%
MIC90 [9]: > 20 µM
remaining at 0.5 h, 0.1 µM [4]: 19%
Drug metabolism [10]: metabolite_detected
Drug metabolism [11]: metabolite_detected
Drug metabolism [12]: metabolite_detected
solubility kinetic at 2 h [5]: < 5 µM
MIC90 [13]: < 0.08 µM
MIC90 [14]: 0.132 µM
IC50 [15]: > 100 µM
MIC90 [7]: < 0.156 µM
MIC90 [16]: < 0.08 µM

Cc1noc(-c2nc(C)c3c(c2N)C(=O)N(Cc2cccc(Cl)c2)C3=O)n1
AUC(0-inf) [17]: 1.33 µM·h
clearance [18]: 171 mL/min/kg
Ratio [19]: 2
Tmax [20]: 0.17 h
half-life [21]: 3.39 h
CLint [22]: < 11.6 µL/min/mg
MIC90 [8]: 0.6 µM (≈ 0.23 µg/mL)
Cmax [23]: 33 nM
MIC90 [9]: > 20 µM
Cmax [24]: 622 nM
CLint [25]: < 11.6 µL/min/mg
Tmax [26]: 0.5 h
half-life [27]: 7.01 h
Vd [28]: 53.1 L/kg
solubility kinetic at 2 h [5]: 72 µM (≈ 27.6 µg/mL)
AUC(0-inf) [29]: 0.133 µM·h
bioavailability [30]: 26%
Ratio AUC [31]: 10
MIC90 [13]: 0.6 µM (≈ 0.23 µg/mL)
Cmax [32]: 167 nM
Cmax [33]: 1530 nM
MIC90 [14]: 0.065 µM
AUC(0-inf) [34]: 2.65 µM·h
CLint [35]: < 11.6 µL/min/mg
IC50 [15]: > 100 µM
Tmax [36]: 1 h
half-life [37]: 7.31 h
fraction unbound at 1 h, 5 µM [38]: 0.033
clearance [39]: 94.5 mL/min/kg
remaining at 40 min, 0.1 µM [40]: 97%
AUC(0-inf) [41]: 1.27 µM·h
MIC90 [42]: 0.15 µM (≈ 0.0576 µg/mL)
half-life at 0.1 µM [43]: 1.03 h
logD at 3 h, 100 µM [44]: 3.34
MIC90 [7]: < 0.156 µM
Vd [45]: 104 L/kg
bioavailability [46]: 2%
half-life [47]: 2.19 h
Tmax [48]: 0.17 h
MIC90 [16]: 0.15 µM (≈ 0.0576 µg/mL)
